Test [1] relates to Mycobacterium tuberculosis. The experiment in a line: Antitubercular activity against Mycobacterium tuberculosis H37Ra after 5 days by microplate alamar blue assay. Format: functional. As to conditions: 120 h. An outline of the steps:
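Microplate Alamar Blue assay on M. tuberculosis H37Ra. A log-phase culture was diluted to a final OD550 nm of 0.05 in Sauton's medium. Test compounds in DMSO were dispensed into 96-well plates, with two-fold dilutions in the initial screen.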
Background: The colour change of resazurin is a common sign of viable cells or microbes.

The subject of test [2] is Mycobacterium tuberculosis. The experiment in a line: Antitubercular activity against Mycobacterium tuberculosis H37Rv after 24 hrs by agar microdilution method. The test is classed as functional. An outline of the steps:
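Agar microdilution on M. tuberculosis H37Rv. Two-fold compound dilutions were made in 7H10 agar with OADC. Inoculum came from L–J medium, harvested in 0.85% saline with 0.05% Tween-80. Slants were held 24 h at 37 °C, then streaked with 5×10^4 bacilli per tube and incubated at 37 °C for 30 days. MIC was the concentration giving complete colony inhibition versus medium-only control.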

The test system of test [3] is Sporothrix schenckii. As to the kind of experiment: Antimicrobial activity against Sporothrix schenckii after 72 hrs by standard microbroth dilution technique. Format: functional.
Test [4] has as its system Trichophyton mentagrophytes. The experiment in a line: Antimicrobial activity against Trichophyton mentagrophytes after 96 hrs by standard microbroth dilution technique. The test is classed as functional. On the technique in general: Dilution methods test growth across graded concentrations, often in twofold steps.
Test [5] relates to Escherichia coli. The experiment in a line: Antimicrobial activity against Escherichia coli ATCC 9637 after 24 hrs by standard microbroth dilution technique. Format: functional, organism-based.
Test [6] deals with Pseudomonas aeruginosa. As to the kind of experiment: Antimicrobial activity against Pseudomonas aeruginosa ATCC BAA-427 after 24 hrs by standard microbroth dilution technique. Format: functional, organism-based.
Test [7] deals with Staphylococcus aureus. The experiment in a line: Antimicrobial activity against Staphylococcus aureus ATCC 25923 after 24 hrs by standard microbroth dilution technique. Format: functional, organism-based.
Test [8] has as its system Klebsiella pneumoniae. As to the kind of experiment: Antimicrobial activity against Klebsiella pneumoniae ATCC 27736 after 24 hrs by standard microbroth dilution technique. The test is classed as functional, organism-based.
Test [9] relates to Candida albicans. The experiment in a line: Antimicrobial activity against Candida albicans ATCC 1405B after 48 hrs by standard microbroth dilution technique. Format: functional.
For test [10], the system named is Cryptococcus neoformans. The experiment in a line: Antimicrobial activity against Cryptococcus neoformans after 72 hrs by standard microbroth dilution technique. Format: functional.
In test [11] the test system is Aspergillus fumigatus. As to the kind of experiment: Antimicrobial activity against Aspergillus fumigatus after 72 hrs by standard microbroth dilution technique. The test is classed as functional.
Test [12] deals with Candida parapsilosis. As to the kind of experiment: Antimicrobial activity against Candida parapsilosis ATCC 22019 after 48 hrs by standard microbroth dilution technique. The test is classed as functional. As to conditions: Lodderomyces parapsilosis, ATCC 22019, 48 h.

Structures are written as SMILES. Converted amounts (≈) assume the structure as drawn. The source made the active and inactive calls. The calls are words filed in the database; no cut-off is given here.

In the case of `O=C1/C(=C/c2ccc(Br)cc2)CCC/C1=C\c1ccc(Br)cc1`, the MIC (usually the lowest concentration that inhibits growth of the organism) in test [1] was 1.56 µg/mL (≈ 3.61 µM); in test [2], 12.5 µg/mL (≈ 28.9 µM); in [3], 25 µg/mL (≈ 57.8 µM); in test [4], 12.5 µg/mL (≈ 28.9 µM). Moreover, the outcome in test [5], in test [6], in test [7] and in test [8] was inactive.

Take `O=C1/C(=C/c2ccco2)CCC/C1=C\c1ccco1`: the MIC in test [1] was > 12.5 µg/mL; in test [2] it was > 12.5 µg/mL; in test [9], > 50 µg/mL; in [10], > 50 µg/mL; in [11], > 50 µg/mL; in [12], > 50 µg/mL. The outcome in test [5], in [6], in test [7] and in test [8] was inactive.

As to `COc1ccc(/C=C2\CC/C(=C\c3ccc(OC)c(OC)c3)C2=O)cc1OC`, the MIC in test [1] was > 12.5 µg/mL; in test [2], > 12.5 µg/mL; in [9], > 50 µg/mL; in test [10], > 50 µg/mL; in [11] it was > 50 µg/mL; in test [12] it was > 50 µg/mL. Also, the result in [5], in test [6], in [7] and in test [8] was inactive.

The values are drawn from ChEMBL document CHEMBL1137715, “A facile synthesis of alpha,alpha'-(EE)-bis(benzylidene)-cycloalkanones and their antitubercular evaluations” (2009).
